Data reported in ChEMBL document CHEMBL3351942, “Rexinoids isolated from Sophora tonkinensis with a gene expression profile distinct from the synthetic rexinoid bexarotene” (J Nat Prod, 2014).
Blank lines part the entries; values can stand above or below the compound they belong to. Activity calls are given as the source filed them. The calls are words filed in the database; no cut-off is given here.

Assays:
[1] = target: T1, Retinoic acid receptor RXR-alpha (Homo sapiens) (UniProt P19793); assay: (§1) Agonist activity at human RXR-alpha expressed in HEK293 cells coexpressing with pCMX-beta-gal after 24 to 48 hrs by luciferase reporter gene assay; assay type: cell-based
T1 sequence (whole entry): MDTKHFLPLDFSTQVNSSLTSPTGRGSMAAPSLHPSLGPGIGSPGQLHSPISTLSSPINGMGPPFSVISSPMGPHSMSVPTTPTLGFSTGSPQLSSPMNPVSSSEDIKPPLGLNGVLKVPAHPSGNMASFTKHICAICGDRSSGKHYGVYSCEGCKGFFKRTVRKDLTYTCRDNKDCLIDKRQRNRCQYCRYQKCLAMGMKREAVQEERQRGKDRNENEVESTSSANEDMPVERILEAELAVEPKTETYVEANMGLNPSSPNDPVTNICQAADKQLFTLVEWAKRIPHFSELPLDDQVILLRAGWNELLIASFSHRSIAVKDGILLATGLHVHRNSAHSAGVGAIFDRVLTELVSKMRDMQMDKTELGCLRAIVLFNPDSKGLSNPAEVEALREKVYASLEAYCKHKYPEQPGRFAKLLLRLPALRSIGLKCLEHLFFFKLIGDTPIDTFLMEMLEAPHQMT
Summary of the method: (§2)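 HEK293 cells transfected by calcium phosphate with 60 ng pCMX-hRXR-α, 150 ng CRBPII-tk-Luc and 30 ng pCMX-β-gal plus carrier pUC18 (600 ng DNA per well). After 8 h the cells were washed and exposed to compound in medium with 10% FBS for 24−48 h. Luciferase was normalized to β-galactosidase. Triplicate or quadruplicate; representative of three independent experiments; EC50 from dose-response.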

[2] = target: T1, Retinoic acid receptor RXR-alpha (Homo sapiens); assay: Agonist activity at human RXR-alpha expressed in HEK293 cells coexpressing with pCMX-beta-gal at 10 uM after 24 to 48 hrs by luciferase reporter gene assay; assay type: cell-based
[3] = target: T2, Peroxisome proliferator-activated receptor delta (Mus musculus) (UniProt P35396); assay: Activation of PPARdelta in mouse C2C12 cells assessed as induction of ANGPTL4 mRNA expression at 1 uM after 24 hrs by quantitative RT-PCR analysis; assay type: cell-based
T2 sequence (whole entry): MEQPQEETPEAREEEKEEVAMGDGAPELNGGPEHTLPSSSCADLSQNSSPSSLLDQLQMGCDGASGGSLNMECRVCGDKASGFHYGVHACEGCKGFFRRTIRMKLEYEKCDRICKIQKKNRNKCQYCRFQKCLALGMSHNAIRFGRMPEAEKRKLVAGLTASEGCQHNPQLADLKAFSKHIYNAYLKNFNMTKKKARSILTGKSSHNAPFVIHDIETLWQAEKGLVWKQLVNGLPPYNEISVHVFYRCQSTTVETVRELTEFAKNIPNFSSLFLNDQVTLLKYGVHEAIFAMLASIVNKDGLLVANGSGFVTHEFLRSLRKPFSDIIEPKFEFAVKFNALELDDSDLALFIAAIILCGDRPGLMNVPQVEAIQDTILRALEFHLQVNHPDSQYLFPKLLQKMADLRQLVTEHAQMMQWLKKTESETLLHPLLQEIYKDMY
Summary of the method: (§3)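 Differentiated C2C12 myotubes (2% horse serum, 5 days) exposed 24 h with or without PPARδ agonist GW501516 (1 μM). mRNA quantified by SYBR green real-time RT-PCR, normalized to β-actin by delta-delta Ct, and expressed as fold induction vs vehicle; means ± SD of four determinants from one of two independent experiments; one-way ANOVA with Bonferroni.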

[4] = target: T2, Peroxisome proliferator-activated receptor delta (Mus musculus); assay: Activation of PPARdelta in mouse C2C12 cells assessed as induction of FABP3 mRNA expression at 1 uM after 24 hrs by quantitative RT-PCR analysis; assay type: cell-based; summary of the method: as §3
RAW264.7 [5] = assay: Activation of RXR/LXR heterodimer in mouse RAW264.7 cells assessed as increase in ABCA1 mRNA level at 1 uM by quantitative RT-PCR analysis; assay type: cell-based
Summary of the method: (§4)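 RAW264.7 macrophages in DMEM/10% FBS, exposed 24 h with or without LXR agonist T0901317; ABCA1 mRNA by SYBR green qRT-PCR, β-actin-normalized, fold vs vehicle; means ± SD of three determinants, one of three independent experiments; one-way ANOVA, Bonferroni.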

F9 [6] = assay: Activation of RXR/RAR heterodimer in mouse F9 cells assessed as increase in CYP26A1 mRNA level at 1 uM by quantitative RT-PCR analysis in presence of atRA; assay type: cell-based
Summary of the method: (§5)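 F9 teratocarcinoma cells on 0.2% gelatin-coated dishes in DMEM/10% FBS; 24 h exposure with or without atRA (0.1 μM). CYP26A1 mRNA by qRT-PCR normalized to β-actin, fold vs vehicle; means ± SD of three determinants, one of three experiments; ANOVA/Bonferroni.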

Homo sapiens = species on record: Homo sapiens; assay: Activation of RXR/VDR heterodimer in human hepatoma cells assessed as increase in CYP24A1 mRNA level at 1 uM by quantitative RT-PCR analysis; assay type: cell-based
Summary of the method: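 HLE hepatoma cells treated 24 h with or without VD3 (0.1 μM); CYP24A1 mRNA by SYBR green qRT-PCR normalized to β-actin (delta-delta Ct), fold over vehicle; means ± SD of three determinants, representative of three experiments.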

[7] = Activation of LXR in mouse C2C12 cells assessed as induction of ApoD mRNA expression at 1 uM after 24 hrs in presence of T0901317 by quantitative RT-PCR analysis; assay type: cell-based
Summary of the method: (§6)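 C2C12 myoblasts grown in DMEM/10% FBS, differentiated at confluence in 2% horse serum, medium changed every other day for 5 days; myotubes treated 24 h with or without T0901317 (1 μM). Total RNA, DNase-treated, oligo(dT) RT from 0.5 μg, SYBR green qPCR; normalized to β-actin (delta-delta Ct), fold over vehicle; mean ± SD of four determinants, one of two experiments.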

[8] = target: T2, Peroxisome proliferator-activated receptor delta (Mus musculus); assay: Activation of PPARdelta in mouse C2C12 cells assessed as induction of FABP3 mRNA expression at 1 uM after 24 hrs in presence of GW501516 by quantitative RT-PCR analysis; assay type: cell-based; summary of the method: as §3
F9 [9] = assay: Activation of RXR/RAR heterodimer in mouse F9 cells assessed as increase in CYP26A1 mRNA level at 1 uM by quantitative RT-PCR analysis; assay type: cell-based; summary of the method: as §5
RAW264.7 [10] = assay: Activation of RXR/LXR heterodimer in mouse RAW264.7 cells assessed as potentiation of T0901317-induced increase in ABCA1 mRNA level at 1 uM by quantitative RT-PCR analysis; assay type: cell-based; summary of the method: as §4
[11] = Activation of LXR in mouse C2C12 cells assessed as induction of ApoE mRNA expression at 1 uM after 24 hrs in presence of T0901317 by quantitative RT-PCR analysis; assay type: cell-based; summary of the method: as §6
[12] = Activation of LXR in mouse C2C12 cells assessed as induction of ABCA1 mRNA expression at 1 uM after 24 hrs in presence of T0901317 by quantitative RT-PCR analysis; assay type: cell-based; summary of the method: as §6
[13] = target: T2, Peroxisome proliferator-activated receptor delta (Mus musculus); assay: Activation of PPARdelta in mouse C2C12 cells assessed as induction of CPT1A mRNA expression at 1 uM after 24 hrs by quantitative RT-PCR analysis; assay type: cell-based; summary of the method: as §3
[14] = Activation of LXR in mouse C2C12 cells assessed as induction of lipoprotein lipase mRNA expression at 1 uM after 24 hrs by quantitative RT-PCR analysis; assay type: cell-based; summary of the method: as §6
[15] = Activation of LXR in mouse C2C12 cells assessed as induction of FAS mRNA expression at 1 uM after 24 hrs in presence of T0901317 by quantitative RT-PCR analysis; assay type: cell-based; summary of the method: as §6
3T3-L1 = assay: Activation of PPARgamma/RXR heterodimer in mouse 3T3-L1 cell assessed as induction of adipogenesis at 1 uM after 6 days by Oil red O-staining; assay type: cell-based
Summary of the method: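 3T3-L1 cells grown to confluence, 2 days later induced 48 h with 10% FBS, 5 μg/mL insulin, 0.25 μM dexamethasone, 0.5 mM IBMX, then 48 h insulin-only medium; compounds in DMSO added to postdifferentiation medium for 4 days. Formalin-fixed (10%, 1 h, RT), stained with Oil red O, washed, visualized.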

[16] = Activation of LXR in mouse C2C12 cells assessed as induction of lipoprotein lipase mRNA expression at 1 uM after 24 hrs in presence of T0901317 by quantitative RT-PCR analysis; assay type: cell-based; summary of the method: as §6
[17] = Activation of LXR in mouse C2C12 cells assessed as induction of SREBP1 mRNA expression at 1 uM after 24 hrs in presence of T0901317 by quantitative RT-PCR analysis; assay type: cell-based; summary of the method: as §6
[18] = target: T3, Retinoic acid receptor RXR-alpha (Homo sapiens, UniProt P19793); assay: as §1; assay type: cell-based; summary of the method: as §2
T3 sequence (P19793 whole entry): T1 sequence (whole entry)

[19] = target: T1, Retinoic acid receptor RXR-alpha (Homo sapiens); assay: Binding affinity to RXRalpha (unknown origin) by receptor-SRC1 cofactor complex formation assay
Summary of the method: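 Ligand-dependent binding of RXR isotype to coactivator SRC-1 in an NR cofactor kit, detected with HRP-conjugated anti-RXR antibody at OD450. The full agonist CD3254 defined 100% and vehicle 0%. Efficacy was taken as maximum B/Bmax% and potency as EC50.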

[20] = target: T1, Retinoic acid receptor RXR-alpha (Homo sapiens); assay: Agonist activity at human RXR-alpha expressed in HEK293 cells coexpressing with pCMX-beta-gal at 10 uM after 24 to 48 hrs by luciferase reporter gene assay in presence of PA452 pan-antagonist; assay type: cell-based
Summary of the method: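 RXRα reporter in HEK293: cotransfected with RXRα expression vector, luciferase reporter and pCMX-β-gal. Eight hours after transfection, cells were treated with test compound at 10 μM with or without the RXR pan-antagonist PA452 (10 μM). Luciferase was normalized to β-galactosidase. Means ± SD of three determinants; representative of three experiments; one-way ANOVA with Bonferroni's t-test.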

- Activity [2]: inactive
SMILES: CC(C)=CCc1cc([C@@H]2CC(=O)c3ccc(O)c(CC=C(C)C)c3O2)cc(CC=C(C)C)c1O

- Activity [1]: Dose-dependent effect
- EC50 [18]: 0.78 µM
- Activity [19]: inactive
- Activity [20]: inactive
SMILES: CC(C)=CCc1cc([C@@H]2CC(=O)c3ccc(O)c(CC=C(C)C)c3O2)cc2c1OC(C)(C)C(O)C2 (stereo partly specified)

The next lines start with the compound.

SMILES: C=CCc1ccc(O)c(-c2ccc(O)c(CC=C)c2)c1
- ED50 [1]: 11.8 µM

SMILES: CC/C=C\C/C=C\C/C=C\C/C=C\C/C=C\C/C=C\CCC(=O)O
- ED50 [1]: 50 µM

SMILES: C=C(c1ccc(C(=O)O)cc1)c1cc2c(cc1C)C(C)(C)CCC2(C)C
- Activity [3]: Active
- Activity [4]: Active
- Activity (RAW264.7 [5]): Active
- Activity (F9 [6]): Active
- Activity (Homo sapiens): Active
- Activity [7]: Active
- Activity [8]: Active
- Activity (F9 [9]): Active
- Activity (RAW264.7 [10]): Active
- Activity [11]: Active
- Activity [12]: Active
- Activity [13]: Active
- Activity [14]: inactive
- Activity [15]: Active
- Activity (3T3-L1): Active
- Activity [16]: inactive
- Activity [17]: Active

SMILES: C=C1C(=O)O[C@H]2C[C@@H](C)[C@@H]3C=CC(=O)[C@@]3(C)[C@@H](OC(C)=O)[C@H]12
- ED50 [1]: 4.9 µM

SMILES: CC(C)CCC[C@@H](C)CCC[C@@H](C)CCCC(C)CC(=O)O (stereo partly specified)
- ED50 [1]: 3 µM
